# This is a sample that favours compounds with a hit; in the whole collection about 2.1% have one here.
# SR-BI DiI inh: blocks mouse SR-BI lipid uptake from DiI-HDL; hit rate 0.96% among 320,000; AID 488896; ldlA[mSR-BI] CHO cells, DiI-HDL uptake fluorescence, 3 h; Q61009; inhibition, % at 12.5 µM;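 active = mean replicate inhibition of at least 70% and a set share of replicates each scoring 70 or more; inconclusive = meets just one of the two criteria; inactive = fails both criteria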
# Target sequence (Q61009 whole entry, looked up): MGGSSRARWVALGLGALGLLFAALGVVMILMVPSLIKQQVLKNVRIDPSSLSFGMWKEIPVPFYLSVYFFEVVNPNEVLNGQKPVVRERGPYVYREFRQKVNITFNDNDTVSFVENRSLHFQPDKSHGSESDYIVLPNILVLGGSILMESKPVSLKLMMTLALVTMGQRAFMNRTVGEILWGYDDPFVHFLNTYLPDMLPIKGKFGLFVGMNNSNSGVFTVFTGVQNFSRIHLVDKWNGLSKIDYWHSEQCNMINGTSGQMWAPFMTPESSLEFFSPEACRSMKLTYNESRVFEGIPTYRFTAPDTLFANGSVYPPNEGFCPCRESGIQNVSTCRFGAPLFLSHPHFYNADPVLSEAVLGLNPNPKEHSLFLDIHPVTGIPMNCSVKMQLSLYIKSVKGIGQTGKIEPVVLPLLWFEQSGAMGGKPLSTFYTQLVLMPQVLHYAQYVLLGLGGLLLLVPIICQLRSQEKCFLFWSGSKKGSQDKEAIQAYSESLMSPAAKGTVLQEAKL
# SR-BI uptake up: activators of SR-BI mediated HDL lipid uptake | CHO ldlA[mSR-BI] cells, DiI-HDL uptake fluorescence, 3 h; 100 = double the neutral-control signal | activation, % at 12.5 µM | hit rate 0.096% among 320,000;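 active = mean replicate activation of at least 60% and every replicate at or above 60%; inconclusive = mean or all-replicate condition met, but not both; inactive = mean below 60% and not all replicates reaching 60%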
#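 material = CHO ldlA[mSR-BI] cells | medium = Ham's F12 with 0.5% BSA, HEPES 25 mM, pH 7.4 | reagent = fluorescent DiI-HDL, 10 µg/mL final | compound dosing = single-point compound dose | incubation = 3 h, 37 °C | measured by = bottom-read fluorescence, 550/595 nm | measure = HDL uptake via cellular fluorescence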
# CAL PDZ FP-1: human CAL PDZ-peptide interaction inhibition; purified CAL PDZ, TMR-peptide fluorescence polarization, 1 h; inhibition, % at 20 µM; hit rate 0.02% among 330,000;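 active = highest replicate inhibition of at least 40%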
#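 Material: tagged CAL PDZ protein CerCALP, purified; buffer or medium: sodium phosphate/NaCl buffer pH 7.4 with TCEP, IgG, Thesit; also added: fluorescent TMR peptide probe; schedule: 1 h incubation at room temperature before polarization reading; technique: fluorescence polarization from S- and P-plane intensities, G-factor corrected; control set: unlabelled peptide and DMSO controls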
# ARNT-TACC3 inh: disrupts binding between human ARNT and TACC3; hit rate 0.66% among 390,000; inhibition, % at 9.99 µM; AlphaScreen His-ARNT PAS-B/GST-TACC3 binding, luminescence; TACC3 fragment carries E629A point mutation; AID 623870;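 active = mean inhibition of replicates at least 50% and at least half of replicates each reaching 50%; inconclusive = half or more replicates reach 50% but mean below 50%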
# miR-122 sensor: blocks miR-122 activity in Huh7 sensor cells; Huh7 miR-122 Renilla luciferase sensor, 48 h; neutral wells = 0, positive control = 100; hit rate 0.3% among 340,000; activation (reporter increase), % at 12.5 µM; AID 602342;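 active = mean replicate activation score at least 90 and every replicate individually at or above 90; inconclusive = only one of the two criteria met; inactive = neither criterion met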;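 note: higher luciferase means less miR-122 activity so hits act as miR-122 inhibitors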
# CAL PDZ FP-2: inhibitors of human CAL PDZ peptide binding. hit rate 0.92% among 300,000. purified CAL PDZ, TMR-peptide fluorescence polarization, 1 h. inhibition, % at 24.9 µM. Q9HD26;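 active = mean inhibition of at least 30% with at least half of replicates also reaching 30%; inconclusive = no clear call, values can overlap the other calls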
# Numbers stand for hits; - = inactive; ? = inconclusive; . = no result given; + = active, no number; [ ] = remark or other dose.
SMILES,SR-BI DiI inh,SR-BI uptake up,CAL PDZ FP-1,ARNT-TACC3 inh,miR-122 sensor,CAL PDZ FP-2
CCS(=O)(=O)Nc1ccc2c(c1)C(=O)N(C)[C@@H]1CC[C@@H](CC(=O)Nc3ccccc3)O[C@H]1CO2,.,.,.,-,-,.
S=C(Nc1ccc(Cl)c(Cl)c1)NC1CCCCC1,-,-,-,-,159,.
CCOc1ccccc1C(=O)NCC(=O)OCC(=O)N1CCCC1,-,-,-,-,-,44
CCOc1cccc(/C=N/NC(=O)c2ccc3c(c2)OCCO3)c1O,86.6,-,-,-,-,-
COC(=O)c1ccc(NC(=S)NNC(=O)CC(C)C)cc1,-,-,-,-,-,-
CC(=O)c1ccc(NC(=O)Cn2cnc(S(=O)(=O)N3CCCC3)c2)cc1,-,-,-,-,-,44
Cc1cc(=O)n(-c2ccc(C(=O)O)cc2)[nH]1,-,-,-,49.9,-,.
CN(CCOc1ccccc1)CC(=O)Nc1ccc(Cl)cc1[N+](=O)[O-],-,-,-,-,-,-
C[C@@H]1CN([C@@H](C)CO)S(=O)(=O)c2ccc(C3=CCCC3)cc2O[C@H]1CN(C)C(=O)Cc1ccncc1,.,.,.,-,-,.
O=C(C[C@H]1CC[C@H](NC(=O)c2ccccc2)[C@@H](CO)O1)Nc1ccc(-c2ccccc2)cc1,.,.,.,-,-,.
O=C(Nc1ccc2nc(-c3ccc(Br)o3)[nH]c2c1)c1cccs1,-,-,-,-,-,-
CO[C@H]1CN(C)C(=O)c2cc(NC(=O)C3CC3)ccc2OC[C@@H](C)N(C(=O)c2ccccc2)C[C@H]1C,.,.,.,-,.,.
CC(=O)C1=C(C)NC(=S)NC1c1cc([N+](=O)[O-])ccc1O (stereo not drawn),-,-,-,-,-,64
COCC#Cc1cnc2c(c1)C(=O)N([C@H](C)CO)C[C@H](C)[C@H](CN(C)C(=O)C1CCCCC1)O2,.,.,.,-,-,.
CC(C)COc1cccc(-c2cc(C(=O)N/N=C/c3ccncc3)c3ccccc3n2)c1,79,-,-,-,.,.
CCC(=O)NC(=S)Nc1cccc(NC(=O)c2ccc(Cl)cc2Cl)c1,80.8,-,-,-,-,-
CO[C@H]1CN(C)C(=O)c2ccc(NC(=O)Cc3ccccc3)cc2OC[C@@H](C)N(C)C[C@H]1C,.,.,.,-,.,.
O=C(Nc1nnc2n1CCS2)c1ccc(Br)o1,-,-,-,46,.,-
O=C(NCCc1ccccc1)C(=O)NCC1OCCN1S(=O)(=O)c1ccc2c(c1)OCCO2 (stereo not drawn),-,-,-,-,-,-
Cc1ccnc(NC(=S)NC(=O)c2ccco2)c1,-,64,-,-,.,-
COc1cccc(C(=O)Nc2ccc3nc4n(c(=O)c3c2)CCCC4)c1,-,-,-,-,-,63
O=C(COC(=O)C1CC2C=CC1C2)NCCc1ccccc1 (stereo not drawn),-,240,-,-,-,-
CC(=O)N1CC[C@@H]2[C@H](CO)Nc3ccc(-c4ccccc4)cc3[C@@H]21,.,.,.,-,-,.
Cc1ccc2[nH]c(=O)c(CN(Cc3cccs3)S(=O)(=O)c3ccc4c(c3)OCCO4)cc2c1,-,-,-,-,.,34
Cc1cc(C(=O)N2CCCC(CCC(=O)N3CCN(c4ccccn4)CC3)C2)c(C)o1 (stereo not drawn),-,-,-,-,-,45
SMILES,SR-BI DiI inh,SR-BI uptake up,CAL PDZ FP-1,ARNT-TACC3 inh,miR-122 sensor,CAL PDZ FP-2
O=S(=O)(NCc1ccccc1)c1ccc2ccccc2c1,-,-,.,-,.,-
Cc1cccc(NS(=O)(=O)c2cc3c4c(c2)C(C)C(=O)N4CCC3)c1 (stereo not drawn),-,-,-,-,110,-
CN(C)CCCCOc1ccc(Br)cc1Cl,-,-,-,-,.,83
CCCC(=O)Nc1ccc2c(c1)C(=O)N(C)[C@H]1CC[C@@H](CC(=O)NCc3ccccc3F)O[C@H]1CO2,.,.,.,-,-,.
COc1ccc2sc(-c3ccc(SC)cc3)c(-c3ccc(O)cc3)c2c1,76,-,-,.,-,-
COc1ccc(-c2[nH]ncc2CNC(C)c2ccccc2Cl)cc1F (stereo not drawn),.,.,-,-,-,-
COc1cc(S(=O)(=O)NCc2ccccc2)ccc1Br,-,-,-,-,.,-
Cc1onc(-c2ccc(Cl)cc2Cl)c1-c1csc(N/N=C/c2ccccc2)n1,-,-,-,-,.,54
CCOc1cc(/C=N/n2c(C)nc3sc(C)c(C)c3c2=O)ccc1O,-,-,-,-,.,72
CN1c2ccc(C#Cc3cccnc3)cc2[C@@H]2[C@@H](CCN2C(=O)C2CC2)[C@H]1CO,.,.,.,-,-,.
CCc1nnc(N/N=C/c2cc(Br)c(O)cc2O)n1N,-,-,-,63,-,-
COCC(=O)N1C[C@H](C)[C@@H](OC)CN(C)C(=O)c2cc(NC(=O)NC(C)C)ccc2OC[C@H]1C,.,.,.,-,-,.
O=C(Nc1ccccc1)N1C[C@H]2[C@@H](c3ccccc31)[C@@H](CO)N2C(=O)c1ccccn1,.,.,.,-,132[16.7 µM],.
N#Cc1sc2nc(N3CCCCC3)c3c(c2c1N)CCCC3,74,-,-,-,-,-
CCc1nnc(NC(=O)CCC2CCCCC2)s1,-,-,-,-,.,-
Cc1cc(C)n(-c2nnc(C)c(=O)[nH]2)n1,-,-,-,60,-,-
Cc1ccc(SCc2noc(C(=O)NCC3CCCO3)c2C(=O)O)cc1C (stereo not drawn),.,.,-,-,-,-
COc1ccc(S(=O)(=O)Nc2ccc(N(C)C(C)=O)cc2)cc1,-,-,-,.,-,-
C[C@H](CO)N1C[C@H](C)[C@H](CN(C)S(=O)(=O)c2cn(C)cn2)OCCCC[C@H](C)Oc2ccc(NC(=O)Nc3ccc(F)cc3)cc2C1=O,.,.,.,-,-,.
CCNC(=O)c1c(NC(C)=O)sc2c1CCCC2,-,-,-,-,-,-
COc1ccccc1NS(=O)(=O)c1cccc(NC(=O)c2[nH]c(C)c(C(C)=O)c2C)c1,.,.,-,-,?,-
NC1=NN=C(N2N=C(c3ccc(Br)cc3)CC2(O)C(F)(F)F)n2ncnc2C1 (stereo not drawn),-,-,-,-,.,-
COc1ccc(OC)c(S(=O)(=O)N2CCNCC2)c1,-,-,-,-,171.6,-
CCCS(=O)(=O)Nc1ccc(Nc2c3ccccc3nc3ccccc23)c(OC)c1,80,-,-,-,-,-

# From PubChem BioAssay
